Several values for one entry are separate records, joined by “and”; a condition that tells them apart may be missing. Equal entries are not always repeated. Activity calls are given as the source filed them.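 Rule for the calls, unless noted: active = calcium signal rise above buffer-control mean plus 5 SD in both duplicates, and also a hit in the primary screen; inactive = the rest.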
Molecular target: Short transient receptor potential channel 4 (Mus musculus) (UniProt Q9QUQ5)
Experiment: calcium flux activators in TRPC4/5HT1a cells, counter-screen for TRPC4 activator project, cell-based, second counter screen, HEK293 TRPC4/5HT1a, Fluo-4 (AID 434977);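 for activation: plate controls were assay buffer for no effect and maximal serotonin response for full effect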
Conditions: Fluo-4 calcium flux, at 10 µM; active compounds read high

| SMILES | outcome | activation |
| --- | --- | --- |
| COc1ccc(C(CNC(=O)COc2ccccc2OC)N(C)C)cc1OC (stereo not drawn) | inactive |  |
| COc1ccc(C(CNC(=O)CCOc2ccccc2)N(C)C)cc1 (stereo not drawn) | inactive |  |
| CN(C)C(CNc1ccc(C(F)(F)F)cn1)c1ccccc1 (stereo not drawn) |  | 5.53% (active) |
| Fc1ccc(-n2cc(CNCCc3cccnc3)c(-c3ccccc3Cl)n2)cc1 | inactive |  |
| CCOC(=O)c1ccc(NC(=O)NCCc2cnc[nH]2)cc1 |  | 90.7% (active) |
| CN1CCN(C(=O)c2cccn(Cc3c(Cl)cccc3Cl)c2=O)CC1 |  | 42.6% (active) |
| Cc1sc2ncnc(NCC(c3ccccc3)N(C)C)c2c1C (stereo not drawn) |  | 49% (active) |
| O=C(O)C1C2C=CC(C2)C1C(=O)N1CCN(C/C=C/c2ccccc2)CC1 (stereo not drawn) |  | 12.8% (active) |
| CCCCN(CC)CCNC(=O)c1cc2c(-c3ccc(Cl)cc3)nn(C)c2s1 |  | 20.5% (active) |
| O=C(Nc1ccncc1)c1ccc(Cl)c(S(=O)(=O)N2CCc3ccccc32)c1 |  | 17.7% (active) |
| CC(=O)OCC[N+](C)(C)C |  | 110% (active) and 105% (active) |
| COc1ccc(CCN(C)C(=O)C2CCCN(C3CCN(Cc4ccccc4)CC3)C2)cc1OC (stereo not drawn) |  | 28.9% (active) |
| Cc1cc(C)cc(NC(=S)N2CCN(c3ncc(C(F)(F)F)cc3Cl)CC2)c1 |  | 49.6% (active) |
| COc1ccc(C(CNC(=O)Cc2ccc(-c3ccccc3)cc2)N(C)C)cc1 (stereo not drawn) | inactive |  |
| O=c1c(Cc2ccccc2)c(O)ccn1CCc1cnc[nH]1 |  | 39.3% (active) |
| COc1ccc(C(=O)NNC(=S)NC(=O)c2cccs2)cc1 |  | 42.7% (active) |
| CCC(=O)NC(C)C(c1cccs1)N1CCN(c2ccccc2)CC1 (stereo not drawn) | inactive |  |
| NCCCNC(=O)c1cc2ccccc2[nH]1 |  | 6.83% (active) |
| Cn1c2ccccc2c(=O)c2c(=O)n(C3CCCCC3)c(-c3ccco3)nc21 | inactive |  |
| COc1ccc(-n2c3c(cc(C(=O)NNc4ccccc4)c2=O)C(=O)CC(C)(C)C3)cc1 | inactive |  |

| SMILES | outcome | activation |
| --- | --- | --- |
| O=C(c1sc2ccccc2c1Cl)N(Cc1ccccc1)C1CCS(=O)(=O)C1 (stereo not drawn) | inactive |  |
| CN(C)C(CNC(=S)Nc1ccc(Cl)cc1)c1cccnc1 (stereo not drawn) | inactive |  |
| O=C1/C(=C\c2cc([N+](=O)[O-])ccc2O)SC(=S)N1Cc1ccc(Cl)cc1 |  | 147% (active) |
| Cc1ccc(C(=O)NNC(=S)NC(=O)COc2ccccc2)cc1 |  | 112% (active) |
| CCCCCc1c(O)nc(SCCN(C)C)[nH]c1=O |  | 15.6% (active) |
| CC1CC(C)CN(CCCNS(=O)(=O)c2cc(Br)cc3c2N(C(=O)C2CC2)CC3)C1 (stereo not drawn) |  | 64.6% (active) |
| CN1C2C=C(N(CCc3ccccc3)C(=O)c3ccc(Cl)cc3)CC1CC2 (stereo not drawn) | inactive |  |
| Cc1ccccc1C(=O)NNC(=S)NC(=O)COc1ccccc1 |  | 127% (active) |
| CCOC(=O)C1(CC2CCCCO2)CCN(Cc2cc(F)ccc2-n2cccn2)CC1 (stereo not drawn) | inactive |  |
| Cc1ccc(NC(=O)CCN2CCC(Cc3ccccc3)CC2)cc1 |  | 15.7% (active) |
| CCCn1ncc(CN2CCC(n3nccc3NC(=O)CCc3ccccc3)CC2)c1C | inactive |  |
| Cc1sc2ncnc(NCC(c3ccco3)N(C)C)c2c1C (stereo not drawn) |  | 91.1% (active) |
| CCCN(CCC)CCNC(=O)CCC(=O)Nc1ccc2nc(N3CCOCC3)cc(C)c2c1 |  | 35.6% (active) |
| CCN1CCN(c2c(Cl)cccc2NC(=O)c2ccc([N+](=O)[O-])cc2)CC1 |  | 7.83% (active) |
| CN1CCN(c2ccc(NC(=O)c3ccc(-c4cccc([N+](=O)[O-])c4)o3)cc2)CC1 | inactive |  |
| OCCC1CN(Cc2ccccc2-c2ccco2)CCN1Cc1ccccc1 (stereo not drawn) |  | 17.2% (active) |
| CN(C)C(CNC(=O)NC1CCCCC1)c1cccnc1 (stereo not drawn) | inactive |  |
| O=C1S/C(=C\c2ccc(N3CCOCC3)o2)C(=O)N1Cc1c(F)cccc1Cl | inactive |  |
| COCCCn1c(N)c(-c2nc3ccccc3n2C)c2nc3ccccc3nc21 |  | 27.5% (active) |

System: not listed separately
Experiment: calcium flux inhibitors in TRPC4/5HT1a cells, confirmation, counter-screen for TRPC4 inhibitor project, cell-based, second counter screen, HEK293 TRPC4/5HT1a, Fluo-4 (AID 434978;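 active = primary screen active whose calcium signal fell more than 3 SD beyond the full-serotonin control mean in both duplicate plates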;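 note: serotonin given first at submaximal then at maximal dose after compound preincubation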)
Conditions: Fluo-4 calcium flux, at 10 µM, serotonin added to trigger calcium flux; active compounds read high
How it was run: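 Test system: HEK293 cells stably co-expressing TRPC4 channel and 5HT1a serotonin receptor / Schedule: three 110 s phases (compound, two serotonin additions) / Measured by: kinetic Fluo-4 fluorescence readout of calcium flux / Benchmarks: maximal serotonin stimulation controls / Repeats: duplicate plates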

| SMILES | outcome |
| --- | --- |
| COc1ccc(C(CNC(=O)COc2ccccc2OC)N(C)C)cc1OC (stereo not drawn) | inactive |
| COc1ccc(C(CNC(=O)CCOc2ccccc2)N(C)C)cc1 (stereo not drawn) | inactive |
| CN(C)C(CNc1ccc(C(F)(F)F)cn1)c1ccccc1 (stereo not drawn) | inactive |
| Fc1ccc(-n2cc(CNCCc3cccnc3)c(-c3ccccc3Cl)n2)cc1 | inactive |
| CCOC(=O)c1ccc(NC(=O)NCCc2cnc[nH]2)cc1 | inactive |
| CN1CCN(C(=O)c2cccn(Cc3c(Cl)cccc3Cl)c2=O)CC1 | inactive |
| Cc1sc2ncnc(NCC(c3ccccc3)N(C)C)c2c1C (stereo not drawn) | inactive |
| O=C(O)C1C2C=CC(C2)C1C(=O)N1CCN(C/C=C/c2ccccc2)CC1 (stereo not drawn) | inactive |
| CCCCN(CC)CCNC(=O)c1cc2c(-c3ccc(Cl)cc3)nn(C)c2s1 | inactive |
| O=C(Nc1ccncc1)c1ccc(Cl)c(S(=O)(=O)N2CCc3ccccc32)c1 | inactive |
| CC(=O)OCC[N+](C)(C)C | inactive |
| COc1ccc(CCN(C)C(=O)C2CCCN(C3CCN(Cc4ccccc4)CC3)C2)cc1OC (stereo not drawn) | inactive |
| Cc1cc(C)cc(NC(=S)N2CCN(c3ncc(C(F)(F)F)cc3Cl)CC2)c1 | inactive |
| COc1ccc(C(CNC(=O)Cc2ccc(-c3ccccc3)cc2)N(C)C)cc1 (stereo not drawn) | inactive |
| O=c1c(Cc2ccccc2)c(O)ccn1CCc1cnc[nH]1 | inactive |
| COc1ccc(C(=O)NNC(=S)NC(=O)c2cccs2)cc1 | inactive |
| CCC(=O)NC(C)C(c1cccs1)N1CCN(c2ccccc2)CC1 (stereo not drawn) | inactive |
| NCCCNC(=O)c1cc2ccccc2[nH]1 | inactive |
| Cn1c2ccccc2c(=O)c2c(=O)n(C3CCCCC3)c(-c3ccco3)nc21 | inactive |
| COc1ccc(-n2c3c(cc(C(=O)NNc4ccccc4)c2=O)C(=O)CC(C)(C)C3)cc1 | inactive |

| SMILES | outcome |
| --- | --- |
| O=C(c1sc2ccccc2c1Cl)N(Cc1ccccc1)C1CCS(=O)(=O)C1 (stereo not drawn) | inactive |
| CN(C)C(CNC(=S)Nc1ccc(Cl)cc1)c1cccnc1 (stereo not drawn) | inactive |
| O=C1/C(=C\c2cc([N+](=O)[O-])ccc2O)SC(=S)N1Cc1ccc(Cl)cc1 | inactive |
| Cc1ccc(C(=O)NNC(=S)NC(=O)COc2ccccc2)cc1 | inactive |
| CCCCCc1c(O)nc(SCCN(C)C)[nH]c1=O | inactive |
| CC1CC(C)CN(CCCNS(=O)(=O)c2cc(Br)cc3c2N(C(=O)C2CC2)CC3)C1 (stereo not drawn) | inactive |
| CN1C2C=C(N(CCc3ccccc3)C(=O)c3ccc(Cl)cc3)CC1CC2 (stereo not drawn) | inactive |
| Cc1ccccc1C(=O)NNC(=S)NC(=O)COc1ccccc1 | inactive |
| CCOC(=O)C1(CC2CCCCO2)CCN(Cc2cc(F)ccc2-n2cccn2)CC1 (stereo not drawn) | inactive |
| Cc1ccc(NC(=O)CCN2CCC(Cc3ccccc3)CC2)cc1 | inactive |
| CCCn1ncc(CN2CCC(n3nccc3NC(=O)CCc3ccccc3)CC2)c1C | inactive |
| Cc1sc2ncnc(NCC(c3ccco3)N(C)C)c2c1C (stereo not drawn) | inactive |
| CCCN(CCC)CCNC(=O)CCC(=O)Nc1ccc2nc(N3CCOCC3)cc(C)c2c1 | inactive |
| CCN1CCN(c2c(Cl)cccc2NC(=O)c2ccc([N+](=O)[O-])cc2)CC1 | inactive |
| CN1CCN(c2ccc(NC(=O)c3ccc(-c4cccc([N+](=O)[O-])c4)o3)cc2)CC1 | inactive |
| OCCC1CN(Cc2ccccc2-c2ccco2)CCN1Cc1ccccc1 (stereo not drawn) | inactive |
| CN(C)C(CNC(=O)NC1CCCCC1)c1cccnc1 (stereo not drawn) | inactive |
| O=C1S/C(=C\c2ccc(N3CCOCC3)o2)C(=O)N1Cc1c(F)cccc1Cl | inactive |
| COCCCn1c(N)c(-c2nc3ccccc3n2C)c2nc3ccccc3nc21 | inactive |

Source: PubChem BioAssay
